According to ChEMBL document CHEMBL1128727, “Characterization of a class of peptide boronates with neutral P1 side chains as highly selective inhibitors of thrombin” (J Med Chem, 1995):

How the values were obtained:
[1] = Concentration of inhibitor required to produce a 2-fold prolongation in activated partial Thromboplastin time (APTT) in human plasma; format: functional
Procedure, shortened: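 Pooled citrated normal human plasma, APTT reagent and inhibitor were incubated for 5 min at 37 °C. Clotting was started with CaCl2 from a 25 mM aqueous solution and timed on a coagulometer. The inhibitor concentration that doubled the APTT was determined in duplicate.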

Prothrombin [2] = target: T1, Prothrombin (Homo sapiens, UniProt P00734); assay: Concentration of inhibitor required to produce a 2-fold prolongation in Thrombin time (TT)
Procedure, shortened: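 Pooled citrated normal human plasma was incubated with inhibitor for 1 min at 37 °C; the inhibitor was serially diluted in buffer from a DMSO stock. Human α-thrombin was then added from a 5 units/mL solution in 50 mM sodium phosphate, 0.1% PEG, pH 7.4. Clotting was timed on a coagulometer, and the concentration that doubled the thrombin time was determined in duplicate.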

Prothrombin [3] = target: T1, Prothrombin; assay: Binding affinity against thrombin
Procedure, shortened: (§1)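 Human α-thrombin or human γ-thrombin was assayed with S-2238 (H-D-Phe-Pip-Arg-pNA), with velocity measured over 2 min at 25 °C. A 2 h preincubation screened for slow binding. For competitive inhibitors, Ki came from Lineweaver–Burk plots at five substrate concentrations over 10-fold around Km; slow binders were fitted to the slow-binding rate equations. At least five points were run in duplicate.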

Coagulation factor X = Coagulation factor X (Homo sapiens, UniProt P00742); assay: Binding affinity against Coagulation factor X
Coagulation factor X, sequence (P00742 41-179 limits assumed): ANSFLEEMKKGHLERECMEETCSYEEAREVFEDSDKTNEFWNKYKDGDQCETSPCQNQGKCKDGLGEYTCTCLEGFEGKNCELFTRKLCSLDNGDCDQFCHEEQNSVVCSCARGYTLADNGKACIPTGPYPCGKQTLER
Coagulation factor X, sequence (P00742 235-488 limits assumed): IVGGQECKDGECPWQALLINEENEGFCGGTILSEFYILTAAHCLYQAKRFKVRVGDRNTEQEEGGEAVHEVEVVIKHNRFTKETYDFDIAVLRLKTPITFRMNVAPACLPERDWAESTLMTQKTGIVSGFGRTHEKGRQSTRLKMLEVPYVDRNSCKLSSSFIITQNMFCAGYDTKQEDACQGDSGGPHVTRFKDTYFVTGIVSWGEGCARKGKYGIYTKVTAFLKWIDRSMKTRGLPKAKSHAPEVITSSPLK
Procedure, shortened: (§2)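 Chromogenic pNA assays used human plasma factor Xa with S-2222, human plasmin with S-2251, human kidney urokinase with S-2444, and human plasma activated protein C with S-2366. Rates were read over 2 min at 25 °C. A 2 h enzyme–inhibitor preincubation tested for slow binding. For non-slow binders, Ki came from Lineweaver–Burk plots at five substrate levels over a 10-fold range around Km, using at least five points in duplicate.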

Chymotrypsinogen A = Chymotrypsinogen A (Bos taurus, UniProt P00766); assay: Binding affinity against Chymotrypsin
Procedure, shortened: (§3)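 Enzymes: bovine pancreatic α-chymotrypsin with S-2586 (MeO-Suc-Arg-Pro-Tyr-pNA), human plasma kallikrein with S-2288, porcine pancreatic elastase with Suc-Ala-Ala-Ala-pNA, and bovine pancreatic trypsin. Initial velocity was read at 25 °C over 2 min. A 2 h preincubation was used to screen for slow binding. For competitive inhibitors, Ki came from Lineweaver–Burk plots at five substrate concentrations spanning 10-fold around Km, using at least five points in duplicate.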

Plasminogen [4] = target: T2, Plasminogen (Homo sapiens, UniProt P00747); assay: Binding affinity against plasmin; procedure, shortened: as §2
T2 sequence (P00747 97-580 limits assumed): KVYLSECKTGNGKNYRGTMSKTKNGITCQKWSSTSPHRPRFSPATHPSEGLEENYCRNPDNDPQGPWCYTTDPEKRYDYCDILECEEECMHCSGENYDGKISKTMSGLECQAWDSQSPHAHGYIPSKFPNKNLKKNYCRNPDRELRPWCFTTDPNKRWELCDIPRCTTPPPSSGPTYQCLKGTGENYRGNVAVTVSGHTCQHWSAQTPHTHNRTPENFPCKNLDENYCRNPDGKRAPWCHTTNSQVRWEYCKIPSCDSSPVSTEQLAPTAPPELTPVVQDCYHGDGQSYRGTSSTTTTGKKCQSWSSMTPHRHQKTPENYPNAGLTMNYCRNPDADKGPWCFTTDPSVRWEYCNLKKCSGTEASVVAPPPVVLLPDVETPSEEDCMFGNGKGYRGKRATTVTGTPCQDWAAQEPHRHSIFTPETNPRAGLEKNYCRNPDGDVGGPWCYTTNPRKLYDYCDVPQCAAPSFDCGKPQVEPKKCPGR
T2 sequence (P00747 581-810 limits assumed): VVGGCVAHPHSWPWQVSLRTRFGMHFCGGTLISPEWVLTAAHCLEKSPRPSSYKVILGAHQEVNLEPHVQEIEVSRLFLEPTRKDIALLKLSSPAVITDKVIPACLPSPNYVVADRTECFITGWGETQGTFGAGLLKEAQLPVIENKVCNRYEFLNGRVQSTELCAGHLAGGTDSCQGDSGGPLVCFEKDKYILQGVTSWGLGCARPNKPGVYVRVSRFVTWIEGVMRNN

[5] = Binding affinity against protein Ca; procedure, shortened: as §2
Serine protease 1 = target: T3, Serine protease 1 (Bos taurus, UniProt P00760); assay: Binding affinity against Trypsin; procedure, shortened: as §3
T3 sequence (P00760 whole entry): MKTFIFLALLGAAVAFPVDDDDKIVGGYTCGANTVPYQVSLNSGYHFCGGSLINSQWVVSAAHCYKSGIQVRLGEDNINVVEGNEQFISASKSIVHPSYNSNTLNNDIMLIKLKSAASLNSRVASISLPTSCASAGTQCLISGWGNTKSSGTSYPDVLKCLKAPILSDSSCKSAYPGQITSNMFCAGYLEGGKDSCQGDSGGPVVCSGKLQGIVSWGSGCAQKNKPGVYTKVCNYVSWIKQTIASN

[6] = target: Urokinase-type plasminogen activator (Homo sapiens, UniProt P00749); assay: Binding affinity against Urokinase plasminogen activator; procedure, shortened: as §2
Prothrombin [7] = target: T1, Prothrombin; assay: Binding affinity against gamma thrombin; procedure, shortened: as §1
Prothrombin [8] = target: T1, Prothrombin; assay: Binding affinity against alpha thrombin; procedure, shortened: as §1
[9] = target: Plasma kallikrein (Homo sapiens) (UniProt P03952); assay: Binding affinity against plasma kallikrein
Plasma kallikrein (Homo sapiens), sequence (P03952 whole entry, looked up): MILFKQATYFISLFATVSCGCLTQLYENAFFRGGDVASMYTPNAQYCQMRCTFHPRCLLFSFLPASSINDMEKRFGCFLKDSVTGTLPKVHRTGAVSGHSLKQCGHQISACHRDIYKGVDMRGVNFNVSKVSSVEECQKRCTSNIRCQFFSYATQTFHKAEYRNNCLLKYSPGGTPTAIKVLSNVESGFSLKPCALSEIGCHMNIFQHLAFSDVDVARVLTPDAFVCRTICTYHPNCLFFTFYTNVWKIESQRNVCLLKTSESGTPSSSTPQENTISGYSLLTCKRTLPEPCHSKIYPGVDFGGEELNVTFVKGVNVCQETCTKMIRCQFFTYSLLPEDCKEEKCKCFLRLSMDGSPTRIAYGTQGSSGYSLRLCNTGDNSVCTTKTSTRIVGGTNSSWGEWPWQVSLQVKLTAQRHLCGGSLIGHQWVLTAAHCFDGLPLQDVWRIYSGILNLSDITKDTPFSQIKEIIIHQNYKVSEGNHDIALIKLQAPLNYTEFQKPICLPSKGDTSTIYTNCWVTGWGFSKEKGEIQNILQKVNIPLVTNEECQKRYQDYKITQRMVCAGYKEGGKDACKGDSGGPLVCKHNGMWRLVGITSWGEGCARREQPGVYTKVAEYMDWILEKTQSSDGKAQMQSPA

Plasminogen [10] = target: T2, Plasminogen; assay: Binding affinity against Plasmin; procedure, shortened: as §2
Cathepsin G = target: T4, Cathepsin G (Homo sapiens, UniProt P08311); assay: Binding affinity against cathepsin G
T4 sequence (P08311 whole entry): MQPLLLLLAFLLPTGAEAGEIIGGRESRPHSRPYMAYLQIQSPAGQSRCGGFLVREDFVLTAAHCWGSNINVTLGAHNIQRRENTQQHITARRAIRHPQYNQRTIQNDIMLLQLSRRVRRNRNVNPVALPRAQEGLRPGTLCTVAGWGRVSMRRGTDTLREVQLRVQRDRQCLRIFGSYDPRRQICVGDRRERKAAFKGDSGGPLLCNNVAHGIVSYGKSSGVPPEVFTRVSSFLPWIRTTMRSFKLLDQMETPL

TT (Prothrombin [2]) [µM] | Ki (Prothrombin [3]) [nM] | Ki (Chymotrypsinogen A) [nM] | Ki (Plasminogen [4]) [nM] | Ki [5] [nM] | Ki (Serine protease 1) [nM] | Ki [6] [nM] | Ki (Prothrombin [7]) [nM] | Ki (Prothrombin [8]) [nM] | Ki [9] [nM] | SMILES | APTT [1] [µM] | also measured
3.4 | 25 | – | – | – | – | – | – | – | – | CC1(C)C2CC1[C@]1(C)OB(C(CCC3OCCO3)NC(=O)[C@@H]3CCCN3C(=O)[C@H](Cc3ccccc3)NC(=O)OCc3ccccc3)O[C@@H]1C2 (stereo partly specified) | 18 | –
– | 130 | – | – | – | – | – | – | – | – | CC1(C)C2CC1[C@]1(C)OB(C(CCCBr)NC(=O)[C@@H]3CCCN3C(=O)[C@H](Cc3ccccc3)NC(=O)OCc3ccccc3)O[C@@H]1C2 (stereo in doubt; 14) | – | –
– | 7 | 1210 | 7800 | 2100 | 670 | 81000 | 28 | 7 | 6100 | COCCC[C@@H](NC(=O)[C@@H]1CCCN1C(=O)[C@@H](Cc1ccccc1)NC(=O)OCc1ccccc1)B1O[C@@H]2CC3CC(C3(C)C)[C@]2(C)O1 (stereo in doubt; 9a) [listing 1 of 2 here] | 3.4 | Ki (Coagulation factor X): 3100 nM
– | 7 | – | – | – | – | – | – | – | – | CC1(C)C2CC1[C@]1(C)OB(C(CCCBr)NC(=O)[C@@H]3CCCN3C(=O)[C@H](Cc3ccccc3)NC(=O)OCc3ccccc3)O[C@@H]1C2 (stereo in doubt; 12) | – | –
16 | – | 1460 | 13000 | 32000 | 2400 | 140000 | 140 | 82 | 370000 | CCC(C)(C)C(NC(=O)[C@@H]1CCCN1C(=O)[C@H](Cc1ccc2ccccc2c1)NC(=O)OCc1ccccc1)B1O[C@@H]2CC3CC(C3(C)C)[C@]2(C)O1 (stereo partly specified) | 110 | Ki (Coagulation factor X): 23000 nM
0.53 | 18 | 11 | 4500 | > 4300 | 150 | > 4300 | 11 | 18 | > 4300 | CC1(C)C2CC1[C@]1(C)OB(C(Cc3ccccc3)NC(=O)[C@@H]3CCCN3C(=O)[C@H](Cc3ccccc3)NC(=O)OCc3ccccc3)O[C@@H]1C2 (stereo partly specified) | 2.5 | Ki (Coagulation factor X): 1200 nM
5.2 | 130 | 21 | 3000 | > 4800 | 440 | > 48000 | 59 | 130 | 9500 | CC1(C)C2CC1[C@]1(C)OB(C(Cc3ccccc3)NC(=O)[C@@H]3CCCN3C(=O)[C@@H](NC(=O)OCc3ccccc3)C(c3ccccc3)c3ccccc3)O[C@@H]1C2 (stereo partly specified) | >50 | Ki (Coagulation factor X): 4300 nM
– | 11000 | – | – | – | – | – | – | – | – | COCCCC(NC(=O)[C@@H]1CCCN1C(=O)[C@H](Cc1ccccc1)NC(=O)OCc1ccccc1)B1O[C@@H]2CC3CC(C3(C)C)[C@]2(C)O1 (stereo partly specified) | – | –
– | 21 | – | – | – | – | – | – | – | – | COCCC(NC(=O)[C@@H]1CCCN1C(=O)[C@H](Cc1ccccc1)NC(=O)OCc1ccccc1)B1O[C@@H]2CC3CC(C3(C)C)[C@]2(C)O1 (stereo partly specified) | – | –
– | 7 | – | – | – | – | – | – | – | – | COCCC[C@@H](NC(=O)[C@@H]1CCCN1C(=O)[C@@H](Cc1ccccc1)NC(=O)OCc1ccccc1)B1O[C@@H]2CC3CC(C3(C)C)[C@]2(C)O1 (stereo in doubt; 10) | – | –
21 | 82 | 2890 | 17000 | > 63000 | 560 | > 63000 | 34 | 28 | > 63000 | CCC(C)(C)C(NC(=O)[C@@H]1CCCN1C(=O)[C@@H](NC(=O)OCc1ccccc1)C(c1ccccc1)c1ccccc1)B1O[C@@H]2CC3CC(C3(C)C)[C@]2(C)O1 (stereo partly specified) | 50 | Ki (Plasminogen [10]): 17000 nM
– | 100 | – | – | – | – | – | – | – | – | CCCCCC(NC(=O)[C@@H]1CCCN1C(=O)[C@H](Cc1ccccc1)NC(=O)OCc1ccccc1)B1O[C@@H]2CC3CC(C3(C)C)[C@]2(C)O1 (stereo in doubt; 21) | – | –
– | 19 | – | – | – | – | – | – | – | – | CC(C)C(NC(=O)[C@@H]1CCCN1C(=O)[C@@H](NC(=O)OCc1ccccc1)C(c1ccccc1)c1ccccc1)B1O[C@@H]2CC3CC(C3(C)C)[C@]2(C)O1 (stereo partly specified) | – | –
3.9 | 43 | – | – | – | – | – | – | – | – | CCCCCCCCC(NC(=O)[C@@H]1CCCN1C(=O)[C@H](Cc1ccccc1)NC(=O)OCc1ccccc1)B1O[C@@H]2CC3CC(C3(C)C)[C@]2(C)O1 (stereo partly specified) | >50 | –
2.8 | – | – | – | – | – | – | – | – | – | COCCC[C@@H](NC(=O)[C@@H]1CCCN1C(=O)[C@@H](Cc1ccccc1)NC(=O)OCc1ccccc1)B1O[C@@H]2CC3CC(C3(C)C)[C@]2(C)O1 (stereo in doubt; 9a) [listing 2 of 2 here] | – | –
– | 120 | – | – | – | – | – | – | – | – | COCCC[C@@H](NC(=O)[C@@H]1CCCN1C(=O)[C@@H](Cc1ccccc1)NC(=O)OCc1ccccc1)B1O[C@@H]2CC3CC(C3(C)C)[C@]2(C)O1 (stereo in doubt; 11) | – | –
– | 7 | – | – | – | – | – | – | – | – | COCCC[C@@H](NC(=O)[C@@H]1CCCN1C(=O)[C@@H](Cc1ccccc1)NC(=O)OCc1ccccc1)B1O[C@@H]2CC3CC(C3(C)C)[C@]2(C)O1 (stereo in doubt; 9b) | – | –
– | 1000 | – | – | – | – | – | – | – | – | CCC(NC(=O)[C@@H]1CCCN1C(=O)[C@H](Cc1ccccc1)NC(=O)OCc1ccccc1)B1O[C@@H]2CC3CC(C3(C)C)[C@]2(C)O1 (stereo partly specified) | – | –
– | 42 | 1200 | 24000 | 53000 | 450 | 540000 | 27 | 42 | 160000 | CCCCCC(NC(=O)[C@@H]1CCCN1C(=O)[C@@H](NC(=O)OCc1ccccc1)C(c1ccccc1)c1ccccc1)B1O[C@@H]2CC3CC(C3(C)C)[C@]2(C)O1 (stereo partly specified) | – | Ki (Coagulation factor X): 13000 nM; Ki (Cathepsin G): 14300 nM
0.54 | – | – | – | – | – | – | – | – | – | CCCCCC(NC(=O)[C@@H]1CCCN1C(=O)[C@H](Cc1ccccc1)NC(=O)OCc1ccccc1)B1O[C@@H]2CC3CC(C3(C)C)[C@]2(C)O1 (stereo in doubt; 3) [listing 1 of 2 here] | – | –
– | 20 | – | – | – | – | – | – | – | – | Cc1ccc(CCC(NC(=O)[C@@H]2CCCN2C(=O)[C@H](Cc2ccccc2)NC(=O)OCc2ccccc2)B2O[C@@H]3CC4CC(C4(C)C)[C@]3(C)O2)cc1 (stereo partly specified) | – | –
– | 29 | – | – | – | – | – | – | – | – | CC1(C)C2CC1[C@]1(C)OB(C(CCCl)NC(=O)[C@@H]3CCCN3C(=O)[C@H](Cc3ccccc3)NC(=O)OCc3ccccc3)O[C@@H]1C2 (stereo partly specified) | – | –
– | 19 | 115 | 2900 | 1600 | 320 | 23000 | 19 | 19 | 120000 | CCCCCC(NC(=O)[C@@H]1CCCN1C(=O)[C@H](Cc1ccccc1)NC(=O)OCc1ccccc1)B1O[C@@H]2CC3CC(C3(C)C)[C@]2(C)O1 (stereo in doubt; 3) [listing 2 of 2 here] | 2.3 | Ki (Coagulation factor X): 580 nM
– | 15000 | – | – | – | – | – | – | – | – | CC1(C)C2CC1[C@]1(C)OB(C(CCCBr)NC(=O)[C@@H]3CCCN3C(=O)[C@H](Cc3ccccc3)NC(=O)OCc3ccccc3)O[C@@H]1C2 (stereo in doubt; 13) | – | –
0.63 | 3 | 2960 | 12000 | 2400 | 54 | 33000 | 4 | 2 | 34000 | COCCCC(NC(=O)[C@@H]1CCCN1C(=O)[C@@H](NC(=O)OCc1ccccc1)C(c1ccccc1)c1ccccc1)B1O[C@@H]2CC3CC(C3(C)C)[C@]2(C)O1 (stereo partly specified) | 20 | Ki (Coagulation factor X): 7200 nM
– | 26 | – | – | – | – | – | – | – | – | CCCCCC(NC(=O)[C@@H]1CCCN1C(=O)[C@H](Cc1ccccc1)NC(=O)OCc1ccccc1)B1O[C@@H]2CC3CC(C3(C)C)[C@]2(C)O1 (stereo in doubt; 2) | – | –
1.1 | 7 | 152 | 5500 | 4200 | 270 | 15000 | 24 | 7 | 9500 | CCC(C)(C)C(NC(=O)[C@@H]1CCCN1C(=O)[C@H](Cc1ccccc1)NC(=O)OCc1ccccc1)B1O[C@@H]2CC3CC(C3(C)C)[C@]2(C)O1 (stereo partly specified) | 4 | Ki (Coagulation factor X): 2600 nM
